Activity calls are given as the source filed them. No cut-off for these calls is given here.

The values that follow come from ChEMBL document CHEMBL4004813, “Oscarellin, an Anthranilic Acid Derivative from a Philippine Sponge, Oscarella stillans, as an Inhibitor of Inflammatory Cytokines in Macrophages” (J Nat Prod, 2017).

In data set [1] the test system is RAW264.7. Briefly: Anti-inflammatory activity in mouse RAW264.7 cells assessed as reduction in LPS-induced TNFalpha production preincubated for 2 hrs followed by LPS stimulation for 24 hrs by ELISA. It counts as functional, cell-based. A digest of the protocol:
(§1)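 RAW 264.7 cells (DMEM, 10% heat-inactivated FBS, 37 °C, 5% CO2) pretreated 2 h with compound at 0.1, 1 or 10 μg/mL, then LPS 1 μg/mL for 24 h. TNF-α and IL-6 in the supernatant measured by sandwich ELISA. Dexamethasone 10 and 20 μM served as reference. Means ± SEM of quintuplicate replicates, one representative experiment.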

Data set [2] addresses Transcription factor Jun (Mus musculus) (UniProt P05627). Briefly: Inhibition of LPS-induced nuclear translocation of AP-1 c-Jun component in mouse RAW264.7 cells up to 10 ug/ml preincubated for 2 hrs followed by LPS stimulation for 4 hrs by Western blot method. The class given is cell-based. The method in brief:
(§2)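 Pretreatment was 2 h (0.1, 1, 10 μg/mL), then LPS 1 μg/mL for 4 h. Cytosolic extracts came from a 1500g, 10 min, 4 °C spin and nuclear fractions from 13000g, 10 min, 4 °C. p65, c-Jun and c-Fos were detected by Western blot (8% SDS-PAGE, PVDF, ECL), with β-actin as reprobe control.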
(In western blotting, separated proteins are transferred to a membrane and probed.)

For data set [3], the system named is RAW264.7. The data set is described as follows: Anti-inflammatory activity in mouse RAW264.7 cells transfected with ATF-3 shRNA assessed as reduction in LPS-induced TNFalpha production at 10 ug/ml preincubated for 2 hrs followed by LPS stimulation for 24 hrs by ELISA. The class given is functional, cell-based. A digest of the protocol: (§3)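 Cells received compound at 10 μg/mL for 2 h, then LPS 1 μg/mL for 24 h. TNF-α and IL-6 in the medium were measured by ELISA and compared with control shRNA cells.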

The target of data set [4] is Transcription factor p65 (Mus musculus) (UniProt Q04207). The data set is described as follows: Inhibition of p65 nuclear translocation in LPS-stimulated mouse RAW264.7 cells preincubated for 2 hrs followed by LPS stimulation for 4 hrs by Western blot method. A digest of the protocol: as §2
Data set [5] concerns RAW264.7. The data set is described as follows: Cytotoxicity against mouse RAW264.7 cells assessed as reduction in cell viability up to 100 ug/ml after 24 hrs by MTT assay. It counts as cell-based. The following applies: raw264.7, 24 h. A digest of the protocol:
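RAW 264.7 cells were seeded at 5 × 10^4 per well and exposed 24 h to 0.1, 1, 10, 50 and 100 μg/mL. MTT was then added in full DMEM for 4 h, formazan was dissolved in DMSO, and OD was read at 550 nm.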
(In general: Tetrazolium dyes change colour on reduction, which living cells bring about.)

Data set [6] has as its system RAW264.7. Briefly: Anti-inflammatory activity in mouse RAW264.7 cells assessed as reduction in LPS-induced IL-6 production preincubated for 2 hrs followed by LPS stimulation for 24 hrs by ELISA. It counts as functional, cell-based. The method in brief: as §1
For orientation: In an ELISA, binding on a coated surface is turned into a signal by an enzyme label.

Data set [7] relates to RAW264.7. The data set is described as follows: Induction of LPS-induced ATF-3 expression in mouse RAW264.7 cells preincubated for 2 hrs followed by LPS stimulation for 4 hrs by Western blot method. The class given is functional, cell-based. A digest of the protocol: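 Cells were pretreated 2 h (0.1–10 μg/mL), then stimulated with LPS 1 μg/mL for 4 h. ATF-3 was detected by Western blot (8% SDS-PAGE, PVDF, ECL) and quantified by densitometry, normalized to β-actin, in arbitrary units. Blots are representative of three experiments.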

The target in data set [8] is T1, NF-kappa-B inhibitor alpha (Mus musculus) (UniProt Q9Z1E3).
T1 sequence (whole entry): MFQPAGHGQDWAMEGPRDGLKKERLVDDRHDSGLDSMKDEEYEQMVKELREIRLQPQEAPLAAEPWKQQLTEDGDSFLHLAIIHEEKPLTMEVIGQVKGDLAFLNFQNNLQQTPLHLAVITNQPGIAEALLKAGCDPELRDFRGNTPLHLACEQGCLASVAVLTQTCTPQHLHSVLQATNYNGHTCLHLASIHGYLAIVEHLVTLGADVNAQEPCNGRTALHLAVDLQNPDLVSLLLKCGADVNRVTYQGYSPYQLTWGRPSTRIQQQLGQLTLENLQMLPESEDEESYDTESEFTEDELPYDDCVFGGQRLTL
Briefly: Inhibition of LPS-induced degradation of IkappaB-alpha in mouse RAW264.7 cells at 10 ug/ml preincubated for 2 hrs followed by LPS stimulation up to 45 mins by Western blot method. It counts as cell-based. A digest of the protocol:
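Cells were pretreated 2 h with 10 μg/mL, then given LPS 1 μg/mL for varying times. IκBα was detected in lysates by Western blot with ECL, using β-actin as internal control. Results are representative of three experiments.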

For data set [9], the species on record is Mus musculus. Briefly: Inhibition of LPS-induced JNK phosphorylation in mouse RAW264.7 cells up to 10 ug/ml preincubated for 2 hrs followed by LPS stimulation for 15 mins by Western blot method. The class given is cell-based. A digest of the protocol:
(§4)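 RAW 264.7 cells were preincubated 2 h at 0.1, 1 or 10 μg/mL, then exposed to LPS 1 μg/mL for 15 min. Lysates were resolved on 8% SDS-PAGE, transferred to PVDF and probed for the phosphorylated MAP kinases. Detection was by ECL, with membranes reprobed for β-actin as loading control.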

For data set [10], the target named is Mitogen-activated protein kinase 1 and 3 (ERK2 and ERK1) (Mus musculus) (UniProt P63085+Q63844). Briefly: Inhibition of LPS-induced ERK1/2 phosphorylation in mouse RAW264.7 cells up to 10 ug/ml preincubated for 2 hrs followed by LPS stimulation for 15 mins by Western blot method. The class given is cell-based. The method in brief: as §4
Data set [11] deals with MAP kinase p38 (Mus musculus) (UniProt P47811+O08911+Q9WUI1+Q9Z1B7). The data set is described as follows: Inhibition of LPS-induced MAPK p38 phosphorylation in mouse RAW264.7 cells up to 10 ug/ml preincubated for 2 hrs followed by LPS stimulation for 15 mins by Western blot method. It counts as cell-based. The method in brief: as §4
Data set [12] addresses Transcription factor Jun (Homo sapiens) (UniProt P05412). The data set is described as follows: Inhibition of AP-1 (unknown origin) activation expressed in LPS-stimulated mouse RAW264.7 cells preincubated for 2 hrs followed by LPS stimulation for 4 hrs by luciferase reporter gene assay. It counts as cell-based. A digest of the protocol:
(§5)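 Cells were plated at 5 × 10^5/mL and transiently cotransfected by lipofection with pGL3-NF-κB-Luc or pGL2-AP-1-Luc plus a normalization plasmid. After 24 h they were pretreated 2 h with the compound (0.1, 1, 10 μg/mL for NF-κB), then given LPS 1 μg/mL for 4 h. Cells were washed in cold PBS, and luciferase was read in the lysates.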

The species entered for data set [13] is Homo sapiens. Briefly: Inhibition of NF-kB (unknown origin) activation expressed in LPS-stimulated mouse RAW264.7 cells up to 10 ug/ml preincubated for 2 hrs followed by LPS stimulation for 4 hrs by luciferase reporter gene assay. It counts as cell-based. The method in brief:
as §5

Data set [14] relates to RAW264.7. The data set is described as follows: Anti-inflammatory activity in mouse RAW264.7 cells assessed as reduction in LPS-induced NO production up to 10 ug/ml preincubated for 2 hrs followed by LPS stimulation for 24 hrs by Griess assay. It counts as functional, cell-based. The method in brief:
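RAW 264.7 cells were pretreated 2 h with 0.1–10 μg/mL, then given LPS 1 μg/mL for 24 h. Supernatant was mixed 1:1 with Griess reagent (sulfanilamide in 5% phosphoric acid plus α-naphthylamide) for 15 min at room temperature, and A550 was read. Nitrite served as the NO index. Dexamethasone 10 and 20 μM was the reference. Quintuplicates, mean ± SEM.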

The target of data set [15] is Proto-oncogene c-Fos (Mus musculus) (UniProt P01101). Briefly: Inhibition of LPS-induced nuclear translocation of AP-1 c-Fos component in mouse RAW264.7 cells up to 10 ug/ml preincubated for 2 hrs followed by LPS stimulation for 4 hrs by Western blot method.
For data set [16], the system named is RAW264.7. The data set is described as follows: Anti-inflammatory activity in mouse RAW264.7 cells transfected with ATF-3 shRNA assessed as reduction in LPS-induced IL-6 production at 10 ug/ml preincubated for 2 hrs followed by LPS stimulation for 24 hrs by ELISA. It counts as functional, cell-based. The method in brief:
as §3

Chain of Transcription factor Jun (Mus musculus) (P05627 whole entry): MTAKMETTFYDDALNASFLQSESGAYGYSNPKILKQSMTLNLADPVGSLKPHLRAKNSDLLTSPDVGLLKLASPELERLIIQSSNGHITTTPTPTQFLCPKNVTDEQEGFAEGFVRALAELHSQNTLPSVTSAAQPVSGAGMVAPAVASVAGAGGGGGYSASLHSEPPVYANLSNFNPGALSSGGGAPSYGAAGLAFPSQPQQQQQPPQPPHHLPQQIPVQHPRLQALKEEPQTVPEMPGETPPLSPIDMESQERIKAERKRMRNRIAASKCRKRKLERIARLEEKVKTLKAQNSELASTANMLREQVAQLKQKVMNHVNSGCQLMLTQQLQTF
Chain of Transcription factor Jun (Homo sapiens) (P05412 whole entry): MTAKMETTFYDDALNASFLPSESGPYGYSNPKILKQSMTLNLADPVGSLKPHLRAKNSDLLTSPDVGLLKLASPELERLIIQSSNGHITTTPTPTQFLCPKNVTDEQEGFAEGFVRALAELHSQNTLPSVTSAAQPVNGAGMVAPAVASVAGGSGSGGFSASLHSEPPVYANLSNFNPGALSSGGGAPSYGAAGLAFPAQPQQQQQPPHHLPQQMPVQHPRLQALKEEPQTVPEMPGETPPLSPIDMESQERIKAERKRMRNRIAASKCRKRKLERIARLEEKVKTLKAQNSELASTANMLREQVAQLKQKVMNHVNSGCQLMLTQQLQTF
Chain of Transcription factor p65 (Mus musculus) (Q04207 whole entry): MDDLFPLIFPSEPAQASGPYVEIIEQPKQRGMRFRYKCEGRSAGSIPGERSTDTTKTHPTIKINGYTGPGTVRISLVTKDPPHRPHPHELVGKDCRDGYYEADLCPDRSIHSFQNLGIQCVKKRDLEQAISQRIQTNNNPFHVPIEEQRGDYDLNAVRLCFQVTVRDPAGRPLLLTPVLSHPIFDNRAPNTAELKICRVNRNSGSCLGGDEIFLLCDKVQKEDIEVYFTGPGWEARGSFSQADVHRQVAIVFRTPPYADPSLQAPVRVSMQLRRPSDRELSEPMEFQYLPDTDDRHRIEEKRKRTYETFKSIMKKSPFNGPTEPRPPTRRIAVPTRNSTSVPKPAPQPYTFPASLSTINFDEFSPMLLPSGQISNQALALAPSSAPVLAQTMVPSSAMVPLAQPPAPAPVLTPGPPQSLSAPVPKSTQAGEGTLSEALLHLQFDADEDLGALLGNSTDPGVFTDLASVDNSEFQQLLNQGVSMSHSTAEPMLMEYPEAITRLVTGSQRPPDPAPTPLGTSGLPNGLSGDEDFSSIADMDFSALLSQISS
Chain of Proto-oncogene c-Fos (Mus musculus) (P01101 whole entry, looked up): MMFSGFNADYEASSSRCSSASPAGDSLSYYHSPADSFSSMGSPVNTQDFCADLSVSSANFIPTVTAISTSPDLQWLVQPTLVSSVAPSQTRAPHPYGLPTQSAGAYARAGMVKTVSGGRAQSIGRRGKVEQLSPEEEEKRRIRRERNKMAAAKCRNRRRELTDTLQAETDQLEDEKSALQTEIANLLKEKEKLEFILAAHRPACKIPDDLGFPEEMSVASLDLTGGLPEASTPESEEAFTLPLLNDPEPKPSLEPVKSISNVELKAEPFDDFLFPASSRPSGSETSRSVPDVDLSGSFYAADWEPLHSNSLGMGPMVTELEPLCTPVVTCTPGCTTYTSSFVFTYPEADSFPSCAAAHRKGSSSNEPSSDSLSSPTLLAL
Chain of Mitogen-activated protein kinase 1 and 3 (ERK2 and ERK1) (Mus musculus) (P63085 whole entry, looked up): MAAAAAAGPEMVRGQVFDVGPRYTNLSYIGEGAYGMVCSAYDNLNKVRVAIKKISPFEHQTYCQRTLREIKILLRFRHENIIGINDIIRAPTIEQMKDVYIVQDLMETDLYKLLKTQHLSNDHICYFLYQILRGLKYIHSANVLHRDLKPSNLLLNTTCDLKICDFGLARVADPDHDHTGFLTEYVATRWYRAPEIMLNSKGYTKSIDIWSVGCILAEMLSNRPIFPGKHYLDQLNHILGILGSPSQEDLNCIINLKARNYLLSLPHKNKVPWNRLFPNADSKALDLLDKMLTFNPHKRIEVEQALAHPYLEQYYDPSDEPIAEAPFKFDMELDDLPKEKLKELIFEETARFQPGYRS
Chain of Mitogen-activated protein kinase 1 and 3 (ERK2 and ERK1) (Mus musculus) (Q63844 whole entry, looked up): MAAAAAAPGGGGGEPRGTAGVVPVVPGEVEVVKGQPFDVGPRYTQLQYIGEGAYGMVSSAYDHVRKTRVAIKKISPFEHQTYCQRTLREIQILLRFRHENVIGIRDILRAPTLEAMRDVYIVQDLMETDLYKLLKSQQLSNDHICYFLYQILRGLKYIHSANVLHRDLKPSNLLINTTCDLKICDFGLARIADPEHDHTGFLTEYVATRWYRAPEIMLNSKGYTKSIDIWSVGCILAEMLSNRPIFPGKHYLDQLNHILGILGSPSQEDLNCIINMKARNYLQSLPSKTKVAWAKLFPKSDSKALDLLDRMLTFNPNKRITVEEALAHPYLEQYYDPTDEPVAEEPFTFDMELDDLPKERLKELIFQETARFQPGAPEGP

As to `NCCCOc1cccc(C(=O)O)c1N`, the figures for the Activity result in data set [1], in [5] and in [6] were “Dose-dependent effect”, “Non-Toxic” and “Dose-dependent effect”, respectively. Besides, the inhibition result in data set [2], in data set [8], in [9], in data set [10], in [13] and in [15] was “Active” each time. For the same compound, the result in data set [3], in [14] and in [16] was inactive. The inhibition entry in data set [4] and in data set [12] was “Dose-dependent effect” each time. Moreover, the result in data set [7] was Active. Further, the inhibition result in data set [11] was “inactive”.
